# Screening data (PubChem BioAssay)
# Most compounds without a hit are left out; they make up all but 1.9% or so of the library.
# HIF activator: HIF pathway transcriptional activation; 300,000 tested, 0.32% active; activation, % at 7.5 µM (by protocol); U2OS HRE-luciferase reporter, luminescence; normalized: DMSO 0%, desferrioxamine 100%;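 active = mean activation of at least 10% of the iron chelator positive control signal, with at least half of replicates also reaching 10%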
# ABHD5-PLIN5 inh: blocks binding of human ABHD5 to perilipin-5; Q00G26+Q8WTS1; Split G. princeps luciferase complementation, luminescence, 4 h; inhibition, % at 4 µM; 360,000 tested, 0.78% active;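 active = inhibition above the mean inhibition across every tested compound plus 3 SD, cut at about 22% in these data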;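 note: 0% = DMSO only wells and the 100% control is not disclosed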
# Target sequence (Q00G26 whole entry, looked up): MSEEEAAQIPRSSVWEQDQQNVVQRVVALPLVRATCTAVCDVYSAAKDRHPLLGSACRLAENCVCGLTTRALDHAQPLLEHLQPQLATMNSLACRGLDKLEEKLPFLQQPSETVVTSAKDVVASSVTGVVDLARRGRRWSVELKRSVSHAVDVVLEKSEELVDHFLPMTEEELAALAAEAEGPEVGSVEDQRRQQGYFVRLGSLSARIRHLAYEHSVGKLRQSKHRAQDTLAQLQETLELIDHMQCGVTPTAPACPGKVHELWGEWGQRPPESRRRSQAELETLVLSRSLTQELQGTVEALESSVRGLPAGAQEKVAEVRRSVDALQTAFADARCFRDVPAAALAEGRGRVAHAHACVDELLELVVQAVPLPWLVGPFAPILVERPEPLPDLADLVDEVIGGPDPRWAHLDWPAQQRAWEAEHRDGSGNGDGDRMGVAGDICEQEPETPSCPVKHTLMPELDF
# Target sequence (Q8WTS1 whole entry, looked up): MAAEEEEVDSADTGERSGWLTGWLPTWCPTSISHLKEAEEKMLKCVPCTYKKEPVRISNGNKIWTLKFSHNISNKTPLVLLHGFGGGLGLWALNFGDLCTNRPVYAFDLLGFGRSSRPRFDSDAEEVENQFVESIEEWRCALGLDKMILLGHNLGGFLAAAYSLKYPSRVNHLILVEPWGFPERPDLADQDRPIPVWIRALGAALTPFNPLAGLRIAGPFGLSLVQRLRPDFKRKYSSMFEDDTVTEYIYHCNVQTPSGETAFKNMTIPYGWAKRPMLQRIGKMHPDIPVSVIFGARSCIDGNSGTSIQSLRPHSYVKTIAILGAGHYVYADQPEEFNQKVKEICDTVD
# Rad51 HR inh: Rad51 (human) homologous recombination inhibition. Q06609. hRad51 DNA strand exchange, fluorescence dequenching. inhibition, % at 10 µM. 200,000 tested, 0.085% active. AID 1385;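 active = inhibition above 40% at the single screening dose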;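 note: 0% = DMSO control wells and 100% = blanks with heterologous ssDNA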
#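 System: hRad51 filaments on single-stranded DNA; reagent: Fluorescein- and BHQ1-tagged 47-mer duplex; compound dosing: one concentration, 10 µM final; timing: filaments 15 min 37 °C, then compound 30 min; measured by: fluorescein emission 520 nm, excitation 485 nm; benchmarks: per-plate controls and blanks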
# Hsp70 act: transcriptional activators of Hsp70; HeLa Hsp70 promoter luciferase reporter, luminescence; scaled: vehicle 0, proteasome-inhibitor control 100%; activation, % at 10 µM; 200,000 tested, 0.04% active; AID 1203;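 active = activation above the mean across all tested compounds plus 3 SD, cutoff set per campaign, cut at about 5.5% in these data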;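 note: 100% = MG132 at 30 µM as the positive control and 0% = DMSO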
# GAA850 FXN act: activators of GAA850 frataxin (FXN) promoter | HEK293 lucGAA850 FXN promoter luciferase reporter, 24 h; percent of 10 µM SAHA response | activation, % at 6 µM | 360,000 tested, 0.56% active | AID 540364;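 active = activation above the average of all compounds screened plus 3 SD, cutoff fixed separately per campaign, cut at about 7.5% in these data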;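 note: 0% = DMSO wells and 100% = 10 µM SAHA wells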
# H9c2 TAG inh: inhibitors of triacylglycerol accumulation. H9c2 cells, Nile Red lipid (TAG) fluorescence; cells loaded with 200 µM oleic acid. inhibition, % at 12.5 µM. 230,000 tested, 0.66% active. AID 651582;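 active = pattern-corrected inhibition of lipid staining of at least 50% with the nuclear-stain viability signal not falling by more than 50%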;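 note: 0% = DMSO wells and 100% = triacsin C control wells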
# GAA30 FXN cntr: GAA30 FXN promoter activation counter-screen; shares compounds with GAA850 FXN act; HEK293 lucGAA30 FXN promoter luciferase, 24 h; DMSO = 0%, 5 µM ipriflavone = 100%; activation, % at 6 µM; 1,900 tested, 66% active; AID 588350;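 active = mean activation above the mean of solvent-only control wells plus 3 SD, cut at about 22% in these data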;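 note: counterscreen of GAA850 promoter hits where activity marks nonselective or luminescence artifacts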
# FXN GAA850 conf: confirmation of GAA850 frataxin (FXN) promoter activators; shares compounds with GAA850 FXN act; activation, % at 6 µM; AID 588351; HEK293 lucGAA850 FXN promoter luciferase reporter, 24 h; 100% = activation by SAHA; 1,900 tested, 86% active;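 active = mean activation above a set limit taken from the primary screen, cut at about 8% in these data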;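 note: 0% = DMSO wells and 100% = 10 µM SAHA wells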
# Numbers without * were called inactive; x = not tested or not shown.
SMILES,HIF activator,ABHD5-PLIN5 inh,Rad51 HR inh,Hsp70 act,GAA850 FXN act,H9c2 TAG inh,GAA30 FXN cntr,FXN GAA850 conf
Cc1cc(NC(=O)c2coc(=O)c(Br)c2)ccc1C(C)C,1.5,-1.1,6.4,x,8.4*,4.2,89.0*,49.9*
O=C(NC1CCOCC1)C1CCC(=O)N(Cc2cccc(C(F)(F)F)c2)C1 (stereo unspecified),0.0,-5.8,x,x,0.1,x,x,x
CC(=O)N1CCC(=NNC(=O)c2cccs2)CC1,2.3,6.5,1.4,0.1,8.7*,x,10.6,0.5
CC1CCN(CC(=O)c2cccs2)CC1,1.3,-4.6,-4.3,0.1,3.1,4.4,x,x
Cc1cccc(CN2[C@@H](CC(C)C)COCCS2(=O)=O)c1,0.1,-1.7,-1.2,x,0.4,-12.7,x,x
COc1cc(OC)c(OC)cc1/C=N/Nc1ncnc2c1[nH]c1ccccc12,0.7,-12.5,-1.4,-0.3,7.9*,20.0,15.6,18.2*
Cc1cc(C)n(-c2ncnc3ccccc23)n1,-0.8,3.0,-5.4,0.3,0.7,-0.6,x,x
CN1CCC(N2CCN(C3CN(C4CCCC4)S(=O)(=O)C3)CC2)CC1 (stereo unspecified),x,4.0,x,x,x,x,x,x
CN(C)C(=S)N=c1ssc(=S)n1Cc1ccccc1,x,-20.0,x,x,21.0*,46.4,3.8,28.1*
c1ccc2nc3c(ccc4ccccc43)cc2c1,x,-10.9,x,x,7.7*,4.4,105.8*,36.7*
CCOC(=O)C(Cc1ccc(O)cc1)NC(=O)c1cc2c(cn1)[nH]c1ccccc12 (stereo unspecified),x,0.1,x,x,x,x,x,x
Cc1cccc(CCNC(=O)c2cccc(NC3=NC4CS(=O)(=O)CC4S3)c2)c1 (stereo unspecified),-0.2,3.1,x,x,16.4*,-7.0,12.4,6.7
CN(C)CCn1c(=O)n(-c2cccc(Cl)c2)c(=O)c2c3c(sc21)CCCCC3,-0.5,-2.5,-10.0,x,13.4*,8.2,21.9*,13.4*
CC(=O)c1ccc(NC(=O)CSc2nc(N)c3cc4c(nc3n2)CCCC4)cc1,5.1,-1.1,8.7,-0.3,7.7*,x,100.7*,27.4*
O=[N+]([O-])c1ccccc1N/N=C/c1cccc(O)c1O,2.3,4.4,1.0,x,12.5*,34.5,39.8*,26.3*
COc1cc(/C=N/NC(=O)c2sc(N)c(C#N)c2C)ccc1O,0.7,-1.8,-2.9,-0.2,11.0*,x,-13.2,44.3*
CCc1nc2ccc(C(=O)NCCN3CCNC3=O)cn2c1N(CC)Cc1cccc(Br)c1,x,9.9,x,x,15.1*,-2.3,15.1,7.2
CC(C)Nc1oc(-c2cccc3ccccc23)nc1C#N,1.9,-6.4,8.0,0.1,8.6*,x,96.6*,35.7*
CN(C)/C=C/C(=O)c1ccc(Oc2ccccc2)cc1,1.2,2.0,-3.5,0.0,7.8*,4.3,103.0*,33.3*
CCOc1ccc(CNC(=O)CCS(=O)(=O)c2ccc3c(c2)NC(=O)CO3)cc1OC,0.2,1.9,x,x,0.8,x,x,x
O=c1[nH]c2ccccc2c2cn(-c3ccccc3)nc12,5.0,-3.3,x,x,8.8*,x,112.4*,45.6*
CCN1C(=O)[C@H]2[C@H]3CN=C(SCc4ccc(Cl)cc4)N3[C@@](CC)(C(=O)OC)[C@H]2C1=O,x,9.0,x,x,10.6*,7.0,23.0*,9.2*
Nc1ccccc1C#CC(=O)c1ccccc1,-2.2,-5.1,x,x,13.6*,x,-7.7,-0.1
OC(c1ccccc1)(c1ccccc1)C1CCN(CCCOc2cccc(OC(F)(F)F)c2)CC1,x,-10.7,x,x,x,x,x,x
CC(C)(C)S(=O)N1Cc2cc(=O)n(Cc3ccccc3)c(CCO)c2[C@@H]1CCO (stereo partly specified),x,8.4,x,x,0.4,-7.5,x,x
SMILES,HIF activator,ABHD5-PLIN5 inh,Rad51 HR inh,Hsp70 act,GAA850 FXN act,H9c2 TAG inh,GAA30 FXN cntr,FXN GAA850 conf
COC(=O)[C@@]1(C)[C@H]2C(=O)N(Cc3ccccc3)C(=O)[C@H]2[C@H]2CN=C(SCc3ccc(C)cc3)N21,x,4.5,x,x,10.4*,3.7,32.4*,12.2*
CCOc1cc(/C=N/NC(=O)c2ccc(CN3CCOCC3)cc2)ccc1OC,-0.2,2.0,5.4,-0.3,3.5,-0.9,x,x
CC(C)CNC1=C(C(=S)Nc2ccccc2)C(=O)CC(C)(C)C1,-0.3,-9.3,-5.6,-0.4,3.0,x,x,x
Cn1cnc([N+](=O)[O-])c1NC(C)(C)C,-0.3,-7.7,12.3,-0.5,1.0,x,x,x
Cc1c(C(=O)N2CCOCC2)c(S(=O)(=O)Nc2ccc(C(C)C)cc2)c(C)n1C,-0.3,4.1,x,x,-0.5,x,x,x
COc1ccc(/C=C/S(=O)(=O)NCc2ccccc2)cc1OC,0.2,-8.6,-7.9,-0.3,7.8*,-12.5,20.4,8.2*
NC(=O)c1c(NC(=O)c2ccccc2)sc2c1CCc1ccccc1-2,2.0,-1.5,-4.8,-0.1,7.7*,x,94.5*,35.4*
CNc1cnc(-c2ccsc2)cn1,x,-0.3,x,x,5.0,8.8,x,x
Cc1cc(C)n(CC(=O)NNC(=O)CCNC(=O)c2ccccc2Cl)n1,3.6,2.5,x,x,1.8,-11.7,x,x
Clc1ccccc1OCCn1cnc2ccccc21,1.7,4.0,-1.0,-0.3,9.2*,x,41.0*,23.8*
O=C(COC(=O)/C=C/c1cccc(Br)c1)NC1CCCCCC1,x,-2.8,x,x,1.0,2.6,x,x
Cc1onc(-c2c(F)cccc2Cl)c1C(=O)Nc1cc(S(=O)(=O)N2CCCCC2)ccc1O,x,-2.8,x,x,0.2,-2.4,x,x
O=C(NCc1ccco1)C1CCN(C(=O)c2ccc([N+](=O)[O-])cc2)CC1,1.1,-0.8,x,x,1.0,-21.0,x,x
COc1ccc(C(=O)N2CCN(c3ccccc3OC)CC2)cc1,-0.8,-3.3,9.9,0.1,1.7,5.0,x,x
CC(=O)c1ccc2c3c(cccc13)C(=O)N(CCc1ccccc1)C2=O,3.7,6.0,-7.5,0.0,7.8*,-26.8,112.3*,45.4*
